ChEMBL document CHEMBL4229446, “Development of Novel Monoamine Oxidase-B (MAO-B) Inhibitors with Reduced Blood-Brain Barrier Permeability for the Potential Management of Noncentral Nervous System (CNS) Diseases” (J Med Chem, 2018)

Columns and labels:
[1] = biological target: T1, Amine oxidase [flavin-containing] A (Homo sapiens, UniProt P21397); assay: Inhibition of human recombinant MAO-A expressed in baculovirus infected BTI-TN-5B1-4 insect cells using tyramine as substrate preincubated for 1 hr followed by substrate addition and measured after 30 mins by resazurin dye-based fluorescence assay
T1 sequence (P21397 whole entry): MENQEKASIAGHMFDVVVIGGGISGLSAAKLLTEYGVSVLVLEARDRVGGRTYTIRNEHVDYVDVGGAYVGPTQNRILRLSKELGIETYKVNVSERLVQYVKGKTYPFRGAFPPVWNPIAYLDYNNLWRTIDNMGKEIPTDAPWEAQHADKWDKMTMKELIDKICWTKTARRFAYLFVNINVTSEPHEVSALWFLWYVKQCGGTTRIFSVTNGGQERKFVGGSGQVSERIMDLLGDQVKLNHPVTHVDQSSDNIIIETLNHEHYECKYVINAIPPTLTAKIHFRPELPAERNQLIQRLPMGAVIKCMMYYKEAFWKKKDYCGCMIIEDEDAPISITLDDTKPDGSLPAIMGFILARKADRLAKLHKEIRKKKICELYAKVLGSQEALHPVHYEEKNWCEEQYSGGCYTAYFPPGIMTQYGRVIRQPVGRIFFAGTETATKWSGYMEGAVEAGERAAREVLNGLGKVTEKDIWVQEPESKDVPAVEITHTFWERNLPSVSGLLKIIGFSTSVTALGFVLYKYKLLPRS

[2] = biological target: T2, Amine oxidase [flavin-containing] B (Homo sapiens, UniProt P27338); assay: Inhibition of human recombinant MAO-B expressed in baculovirus infected BTI-TN-5B1-4 insect cells using benzylamine as substrate preincubated for 1 hr followed by substrate addition and measured after 30 mins by resazurin dye-based fluorescence assay; format: cell-based
T2 sequence (P27338 whole entry): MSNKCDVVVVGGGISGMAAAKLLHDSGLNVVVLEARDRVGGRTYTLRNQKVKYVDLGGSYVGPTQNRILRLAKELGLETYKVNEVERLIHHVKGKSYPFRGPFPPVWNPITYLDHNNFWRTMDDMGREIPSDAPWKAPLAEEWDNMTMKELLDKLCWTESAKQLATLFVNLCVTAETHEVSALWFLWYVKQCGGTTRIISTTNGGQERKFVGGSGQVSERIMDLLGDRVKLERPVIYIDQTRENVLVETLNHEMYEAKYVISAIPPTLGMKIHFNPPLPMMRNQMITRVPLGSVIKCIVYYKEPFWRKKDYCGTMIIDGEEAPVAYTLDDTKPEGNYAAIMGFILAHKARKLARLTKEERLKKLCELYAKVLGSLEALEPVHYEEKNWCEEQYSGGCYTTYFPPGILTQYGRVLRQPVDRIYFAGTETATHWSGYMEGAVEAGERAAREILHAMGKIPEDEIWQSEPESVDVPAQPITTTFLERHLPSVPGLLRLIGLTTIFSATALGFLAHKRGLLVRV

P-gp (MDR1) = assay: Efflux ratio of apparent permeability in MDCK2-MDR1 cells at 10 uM after 1 hr in absence of P-gp inhibitor verapamil by UPLC-MS/MS analysis; format: ADME, cell-based, Canis lupus familiaris; details: dog, MDCK-MDR1
Method in brief: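 MDCK-WT (MEM-α/10% FBS) or MDCK-MDR1 II (DMEM/10% FBS) cells were grown 3 days on 12-well transwells. Integrity was checked by TEER and 100 μM Lucifer yellow. Cells were washed in HBSS/10 mM HEPES. Compound at 10 μM was added apically or basally, in triplicate, ±100 μM verapamil. Receiver sampled at 1 h by UPLC-MS/MS. Efflux ratio = Papp B→A / Papp A→B.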

[3] = Efflux ratio of apparent permeability in MDCK-WT cells at 10 uM after 1 hr in absence of P-gp inhibitor verapamil by UPLC-MS/MS analysis; details: dog
[4] = Metabolic stability in human plasma assessed as parent compound remaining at 5 uM after 4 hrs by UPLC-MS/MS analysis; format: ADME, cell-free; details: read-out: Stability
Method in brief: (§1)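 Compound at 5 μM was incubated in mouse or human plasma at 37 °C with shaking. Sampled at 0, 5, 15, 30, 60, 120 and 240 min and stopped with ice-cold acetonitrile/0.1% formic acid containing internal standard. Supernatants analysed by UPLC-MS/MS for parent remaining. Run in triplicate.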

[5] = Metabolic stability in mouse plasma assessed as parent compound remaining at 5 uM after 4 hrs by UPLC-MS/MS analysis; format: ADME, cell-free; details: read-out: Stability; method in brief: as §1
[6] = Metabolic stability in mouse liver microsomes assessed as parent compound remaining at 1 uM after 60 mins in presence of NADPH by UPLC-MS/MS analysis; format: ADME, microsome; details: read-out: Stability
Method in brief: (§2)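 Compound at 1 μM with 0.5 mg/mL mouse or human liver microsomes in 100 mM potassium phosphate pH 7.4, 3.3 mM MgCl2, 1 mM NADPH, at 37 °C. Started with NADPH; minus-NADPH control run. Stopped at 0, 5, 15, 30, 45 and 60 min with acetonitrile/formic acid plus internal standard. Parent remaining by UPLC-MS/MS, in triplicate.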

[7] = Metabolic stability in human liver microsomes assessed as parent compound remaining at 1 uM after 60 mins by UPLC-MS/MS analysis; format: ADME, microsome; details: liver microsomes, read-out: Stability; method in brief: as §2
[8] = Metabolic stability in cryopreserved mouse hepatocytes assessed as parent compound remaining at 1 uM after 60 mins by UPLC-MS/MS analysis; format: ADME, cell-based, Hepatocyte; details: read-out: Stability
Mus musculus [9] = assay: Acute toxicity in C57BL/6 mouse assessed as abnormal clinical signs at […], sc administered as single dose measured after 24 hrs post-injection; format: organism-based; details: in vivo
[10] = Tmax in C57BL/6 mouse plasma at 22 mg/kg, iv administered as single dose measured 24 hrs by UPLC-MS/MS analysis; format: ADME, organism-based
Method in brief: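 Plasma cleaned by protein precipitation with phospholipid removal, then UPLC-MS/MS in MRM mode. Tmax obtained by noncompartmental analysis.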

[11] = Cmax in C57BL/6 mouse plasma at 22 mg/kg, iv administered as single dose measured 24 hrs by UPLC-MS/MS analysis; format: ADME, organism-based; parameters: dose 22 mg/kg, route intravenous
Method in brief: (§3)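 21 animals dosed at 0 min, 3 sacrificed at each of 0, 5, 15, 30 min, 1, 4 and 24 h. Plasma was extracted by protein precipitation with phospholipid removal. Brain was weighed, bead-homogenised in 50 mM ammonium formate and extracted in acidified organic solvent. Quantified by UPLC-MS/MS (MRM). Brain ng/g taken as ng/mL. Parameters came from noncompartmental analysis. Kp = AUClast brain/plasma.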

[12] = AUClast in C57BL/6 mouse plasma at 22 mg/kg, iv administered as single dose measured 24 hrs by UPLC-MS/MS analysis; format: ADME, organism-based; parameters: dose 22 mg/kg, time 0 - last, route intravenous; method in brief: as §3
[13] = Apparent half-life of the terminal disposition phase in C57BL/6 mouse plasma at 22 mg/kg, iv administered as single dose measured 24 hrs by UPLC-MS/MS analysis; format: ADME, organism-based; details: read-out: t1/2 lambda z (converted); method in brief: as §3
[14] = Tmax in C57BL/6 mouse brain at 22 mg/kg, iv administered as single dose measured 24 hrs by UPLC-MS/MS analysis; format: ADME, organism-based
Method in brief: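 Brains weighed, portion bead-homogenised in 50 mM ammonium formate, extracted in acidified organic solvent, quantified by UPLC-MS/MS. ng/g taken as ng/mL. Tmax from noncompartmental analysis.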

[15] = Cmax in C57BL/6 mouse brain at 22 mg/kg, iv administered as single dose measured 24 hrs by UPLC-MS/MS analysis; format: ADME, organism-based; parameters: dose 22 mg/kg, route intravenous; method in brief: as §3
[16] = AUClast in C57BL/6 mouse brain at 22 mg/kg, iv administered as single dose measured 24 hrs by UPLC-MS/MS analysis; format: ADME, organism-based; parameters: dose 22 mg/kg, route intravenous, time 0 - last; method in brief: as §3
[17] = Ratio of AUClast in brain to plasma in C57BL/6 mouse at 22 mg/kg, iv administered as single dose measured 24 hrs by UPLC-MS/MS analysis; format: ADME, organism-based; method in brief: as §3
Mus musculus [18] = assay: Acute toxicity in C57BL/6 mouse assessed as abnormal clinical signs at […], iv administered as single dose measured after 24 hrs post-injection; format: organism-based; details: in vivo
Mus musculus [19] = assay: Acute toxicity in C57BL/6 mouse assessed as abnormal clinical signs at […], po administered as single dose measured after 24 hrs post-injection; format: organism-based; details: in vivo

SMILES | IC50 [1] [µM] | IC50 [2] [µM] | further results
C[C@H](Cc1ccc(OCc2cc(Cl)ccc2Cl)cc1)N(C)CC(=O)O | > 50 | 1.38 | –
C[C@H](Cc1ccc(OCc2cccc(C#N)c2)cc1)N(C)CC(=O)O | > 50 | 21.3 | –
O=C(O)COCCN1CCN(C(c2ccccc2)c2ccc(Cl)cc2)CC1 (configuration not stated) [CETIRIZINE] | – | – | efflux ratio at 1 h, 10 µM (P-gp (MDR1)): 4.12; efflux ratio at 1 h, 10 µM [3]: 3
C[C@H](Cc1ccc(OCc2ccc(Cl)c(Cl)c2)cc1)N(C)CC(=O)O | 41.4 | 0.218 | efflux ratio at 1 h, 10 µM (P-gp (MDR1)): 3.07; remaining at 4 h, 5 µM [4]: ≥ 75%; remaining at 4 h, 5 µM [5]: ≥ 75%; remaining at 1 h, 1 µM [6]: 89.5%; remaining at 1 h, 1 µM [7]: ≥ 90%; remaining at 1 h, 1 µM [8]: ≥ 90%; Activity (Mus musculus [9]): Non-Toxic; Tmax [10]: 5 min; Cmax [11]: 16200 ng/mL; AUC(0-t) at 24 h [12]: 82000 ng·h/mL; half-life [13]: 3.97 h; Tmax [14]: 4 h; Cmax [15]: 455 ng/mL; AUC(0-t) at 24 h [16]: 7450 ng·h/mL; Kp at 24 h [17]: 0.09; Activity (Mus musculus [18]): Non-Toxic; Activity (Mus musculus [19]): Non-Toxic; efflux ratio at 1 h, 10 µM [3]: 1.45
C[C@H](Cc1ccc(OCc2cc(F)cc(F)c2)cc1)N(C)CC(=O)O | > 50 | 0.911 | –
CN(CC(=O)O)[C@H](CO)Cc1ccc(OCc2ccccc2)cc1 | > 50 | 1.01 | –
C[C@H](Cc1ccc(OCc2ccc3ccccc3c2)cc1)N(C)CC(=O)O | – | 14.2 | –
C[C@H](Cc1ccc(OCc2ccncc2)cc1)N(C)CC(=O)O | > 50 | 22 | –
COc1cccc(COc2ccc(C[C@@H](C)N(C)CC(=O)O)cc2)c1 | – | 2.11 | –
CN(CC(=O)O)[C@H](CC#N)Cc1ccc(OCc2ccccc2)cc1 | > 50 | 0.532 | –
C[C@H](Cc1ccc(OCc2ccc(Cl)cc2)cc1)N(C)CC(=O)O | 217 | 0.864 | –
C[C@H](Cc1ccc(OCc2ccccc2)cc1)N(C)CC(=O)O | > 50 | 0.894 | –
C[C@H](Cc1ccc(OCc2cccc(F)c2)cc1)N(C)CC(=O)O | > 50 | 0.869 | –
